{"source": "the RNAGym collection of RNA variant scans (doi:10.1038/s41586-018-0170-7)", "parents": {"B1": {"name": "tRNA (parent)", "chain": "GUUCCGUUGGCGUAAUGGUAACGCGUCUCCCUCCUAAGGAGAAGACUGCGGGUUCGAGUCCCGUACGGAACG"}}, "data": [{"variants_of": "B1", "experiment": "yeast fitness, log relative to wild type (ln ratio); higher = fitter; tRNA-Arg(CCU), competitive growth, 37 C, 1 M NaCl", "outline": "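Genotype fitness is expressed as the natural log of its generations over those of the wild type. Each pool of the tRNA-Arg(CCU) variant library, carried on a HIS3 centromeric plasmid in BY4742 lacking the chromosomal gene, came from one of two independent transformations and grew 4 generations in SC-HIS at 30 °C before ~6.5 generations (~26.5 h) in SC-HIS 1M NaCl at 37 °C. Generation numbers used OD-scaled log2 output/input frequencies from 125 bp paired-end Illumina sequencing, combined across replicates by inverse-variance weighting.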", "values": [{"variant": "AGUCCGUUGGCGUAAUGGUAACGCGUCUCCCUCCUAAGGAGACGAUUGCGGGUUCGAGUCCCGUACGGAAUG", "yeast fitness (ln)": -0.115}, {"variant": "GUUCCGUUGGCGUAAUGGUAACGCGUUUCCCUCCUAAGGAGACGACUGCGGGUUCGAGUCCCGUAUGGAGUG", "yeast fitness (ln)": -0.211}, {"variant": "GGUCCGUUGGCGUAAUGGUAACGCGUUUCCCUCCUAAGGAGACGACUGCGGGUUCGAGUCCCGUACGGGUUG", "yeast fitness (ln)": -0.364}, {"variant": "GCUCCUUUGGCGUAAUGGUAACGCGUUUCCCUCCUAAGGAGAAGACUGCGGGUUCGAGUCCCGUAUGGAACG", "yeast fitness (ln)": -0.0859}, {"variant": "GUUCCGUUGGCGUAAUGGUAACGCGUCUCCCUCCUAAGGAGAAGAUUGCGGGUUCGAGUCCCGUAAGGGGCG", "yeast fitness (ln)": -0.0653}, {"variant": "GGUCCUUUGGCGUAAUGGUAACGCGUCUCCCUCCUAAGGAGAAGAUUGCGGGUUCGAGUCCCGUAUGGAUUG", "yeast fitness (ln)": -0.643}, {"variant": "GCUCCAUUGGCGUAAUGGUAACGCGUCUCCCUCCUAAGGAGACGACUGCGGGUUCGAGUCCCGUAUGGAAUG", "yeast fitness (ln)": -0.115}, {"variant": "GCUCCGUUGGCGUAAUGGUAACGCGUUUCCCUCCUAAGGAGAAGACUGCGGGUUCGAGUCCCGUAUGGGUUG", "yeast fitness (ln)": -0.453}, {"variant": "GGUCCAUUGGCGUAAUGGUAACGCGUCUCCCUCCUAAGGAGACGACUGCGGGUUCGAGUCCCGUACGGAUCG", "yeast fitness (ln)": -0.14}, {"variant": "AUUCCUUUGGCGUAAUGGUAACGCGUUUCCCUCCUAAGGAGACGAUUGCGGGUUCGAGUCCCGUAUGGGGUG", "yeast fitness (ln)": -0.501}, {"variant": "AUUCCAUUGGCGUAAUGGUAACGCGUUUCCCUCCUAAGGAGAAGAUUGCGGGUUCGAGUCCCGUAUGGAUCG", "yeast fitness (ln)": -0.198}, {"variant": "GCUCCAUUGGCGUAAUGGUAACGCGUCUCCCUCCUAAGGAGAAGAUUGCGGGUUCGAGUCCCGUACGGGGUG", "yeast fitness (ln)": -0.145}, {"variant": "GUUCCUUUGGCGUAAUGGUAACGCGUUUCCCUCCUAAGGAGAAGAUUGCGGGUUCGAGUCCCGUACGGAACG", "yeast fitness (ln)": -0.174}, {"variant": "ACUCCGUUGGCGUAAUGGUAACGCGUCUCCCUCCUAAGGAGAAGACUGCGGGUUCGAGUCCCGUACGGGUCG", "yeast fitness (ln)": -0.00637}, {"variant": "GGUCCUUUGGCGUAAUGGUAACGCGUCUCCCUCCUAAGGAGACGAUUGCGGGUUCGAGUCCCGUAUGGGUCG", "yeast fitness (ln)": -0.286}, {"variant": "GCUCCGUUGGCGUAAUGGUAACGCGUUUCCCUCCUAAGGAGACGAUUGCGGGUUCGAGUCCCGUAUGGAUCG", "yeast fitness (ln)": -0.115}, {"variant": "AGUCCUUUGGCGUAAUGGUAACGCGUCUCCCUCCUAAGGAGAAGAUUGCGGGUUCGAGUCCCGUACGGAGUG", "yeast fitness (ln)": -0.257}, {"variant": "GUUCCAUUGGCGUAAUGGUAACGCGUCUCCCUCCUAAGGAGACGAUUGCGGGUUCGAGUCCCGUAUGGGAUG", "yeast fitness (ln)": -0.558}, {"variant": "AUUCCAUUGGCGUAAUGGUAACGCGUUUCCCUCCUAAGGAGAAGACUGCGGGUUCGAGUCCCGUACGGAUCG", "yeast fitness (ln)": -0.293}, {"variant": "GGUCCGUUGGCGUAAUGGUAACGCGUCUCCCUCCUAAGGAGAAGACUGCGGGUUCGAGUCCCGUAUGGGUUG", "yeast fitness (ln)": -0.381}, {"variant": "ACUCCGUUGGCGUAAUGGUAACGCGUUUCCCUCCUAAGGAGACGAUUGCGGGUUCGAGUCCCGUACGGGGUG", "yeast fitness (ln)": -0.0168}, {"variant": "GUUCCGUUGGCGUAAUGGUAACGCGUCUCCCUCCUAAGGAGAAGACUGCGGGUUCGAGUCCCGUAUGGGUCG", "yeast fitness (ln)": -0.0858}, {"variant": "GUUCCGUUGGCGUAAUGGUAACGCGUCUCCCUCCUAAGGAGACGAUUGCGGGUUCGAGUCCCGUACGGAACG", "yeast fitness (ln)": 0.00767}, {"variant": "AUUCCAUUGGCGUAAUGGUAACGCGUCUCCCUCCUAAGGAGAAGAUUGCGGGUUCGAGUCCCGUAUGGAGUG", "yeast fitness (ln)": -0.0284}, {"variant": "GUUCCGUUGGCGUAAUGGUAACGCGUCUCCCUCCUAAGGAGACGAUUGCGGGUUCGAGUCCCGUAUGGAUCG", "yeast fitness (ln)": -0.0743}, {"variant": "GUUCCGUUGGCGUAAUGGUAACGCGUUUCCCUCCUAAGGAGACGAUUGCGGGUUCGAGUCCCGUAAGGAGCG", "yeast fitness (ln)": -0.0609}, {"variant": "AUUCCGUUGGCGUAAUGGUAACGCGUCUCCCUCCUAAGGAGACGACUGCGGGUUCGAGUCCCGUACGGGGUG", "yeast fitness (ln)": -0.353}, {"variant": "AUUCCUUUGGCGUAAUGGUAACGCGUUUCCCUCCUAAGGAGAAGAUUGCGGGUUCGAGUCCCGUACGGAAUG", "yeast fitness (ln)": -0.239}, {"variant": "GCUCCAUUGGCGUAAUGGUAACGCGUUUCCCUCCUAAGGAGACGAUUGCGGGUUCGAGUCCCGUACGGAAUG", "yeast fitness (ln)": -0.115}, {"variant": "AGUCCGUUGGCGUAAUGGUAACGCGUUUCCCUCCUAAGGAGACGACUGCGGGUUCGAGUCCCGUACGGAUCG", "yeast fitness (ln)": -0.154}, {"variant": "GCUCCUUUGGCGUAAUGGUAACGCGUUUCCCUCCUAAGGAGACGAUUGCGGGUUCGAGUCCCGUAAGGGUCG", "yeast fitness (ln)": -0.101}, {"variant": "AUUCCGUUGGCGUAAUGGUAACGCGUUUCCCUCCUAAGGAGAAGACUGCGGGUUCGAGUCCCGUAUGGAACG", "yeast fitness (ln)": -0.206}, {"variant": "ACUCCUUUGGCGUAAUGGUAACGCGUUUCCCUCCUAAGGAGAAGAUUGCGGGUUCGAGUCCCGUAAGGAUCG", "yeast fitness (ln)": -0.0687}, {"variant": "AUUCCGUUGGCGUAAUGGUAACGCGUCUCCCUCCUAAGGAGAAGACUGCGGGUUCGAGUCCCGUACGGGACG", "yeast fitness (ln)": -0.141}, {"variant": "GCUCCUUUGGCGUAAUGGUAACGCGUUUCCCUCCUAAGGAGACGAUUGCGGGUUCGAGUCCCGUAUGGGGCG", "yeast fitness (ln)": -0.256}, {"variant": "GCUCCGUUGGCGUAAUGGUAACGCGUCUCCCUCCUAAGGAGACGAUUGCGGGUUCGAGUCCCGUACGGAGUG", "yeast fitness (ln)": 0.00238}, {"variant": "GUUCCUUUGGCGUAAUGGUAACGCGUUUCCCUCCUAAGGAGAAGACUGCGGGUUCGAGUCCCGUAAGGAGUG", "yeast fitness (ln)": -0.294}, {"variant": "ACUCCGUUGGCGUAAUGGUAACGCGUUUCCCUCCUAAGGAGACGACUGCGGGUUCGAGUCCCGUACGGAUCG", "yeast fitness (ln)": -0.111}]}]}
